From ChEMBL document CHEMBL1268931, “Tailored α-methylene-γ-butyrolactones and their effects on growth suppression in pancreatic carcinoma cells” (Bioorg Med Chem Lett, 2010)

What was measured:
BXPC-3 [1] = assay: Cytotoxicity against human BxPC3 cells assessed as cell growth at 10 uM after 72 hrs by MTT assay relative to untreated control; assay type: functional; conditions: BXPC-3, 72 h, read-out: Activity
Summary of the method: (§1)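 After 72 h of exposure, growth was read with MTS (CellTiter 96 AQueous One) colorimetric reagent as percent of control-treated cells (100%). Mean of at least two independent experiments run in triplicate.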

MIA PaCa-2 [2] = assay: Cytotoxicity against human MIAPaCa2 cells assessed as cell growth at 10 uM after 72 hrs by MTT assay relative to untreated control; assay type: functional; conditions: MIA PaCa-2, 72 h, read-out: Activity; summary of the method: as §1
PANC-1 [3] = assay: Cytotoxicity against human PANC1 cells assessed as cell growth at 10 uM after 72 hrs by MTT assay relative to untreated control; assay type: functional; conditions: PANC-1, 72 h, read-out: Activity; summary of the method: as §1
PANC-1 [4] = assay: Cytotoxicity against human PANC1 cells assessed as cell growth at 1 uM after 72 hrs by MTT assay relative to untreated control; assay type: functional; conditions: PANC-1, 72 h, read-out: Activity; summary of the method: as §1
MIA PaCa-2 [5] = assay: Cytotoxicity against human MIAPaCa2 cells assessed as cell growth at 1 uM after 72 hrs by MTT assay relative to untreated control; assay type: functional; conditions: MIA PaCa-2, 72 h, read-out: Activity; summary of the method: as §1
BXPC-3 [6] = assay: Cytotoxicity against human BxPC3 cells assessed as cell growth at 1 uM after 72 hrs by MTT assay relative to untreated control; assay type: functional; conditions: BXPC-3, 72 h, read-out: Activity; summary of the method: as §1
[7] = Toxicity against human normal Hematopoietic Progenitor Cells isolated from human cord blood at 1 uM after 18 hrs by MTT assay relative to untreated control

Structure (SMILES) | growth at 10 µM (BXPC-3 [1]) [%] | growth at 10 µM (MIA PaCa-2 [2]) [%] | growth at 10 µM (PANC-1 [3]) [%] | growth at 1 µM (PANC-1 [4]) [%] | growth at 1 µM (MIA PaCa-2 [5]) [%] | growth at 1 µM (BXPC-3 [6]) [%] | Activity [7]
C=C1C(=O)OCC1c1ccccc1 (stereo not given) | 40 | 14 | 31 | – | – | – | –
C=C1C(=O)O[C@@H]2C3O[C@]3(C)CC/C=C(\C)CC[C@@H]12 (stereo not given in full) | 6 | 3 | 12 | 132 | 78 | 92 | –
C=C1CC(c2ccccc2)OC1=O (stereo not given) | 136 | 106 | 135 | – | – | – | –
C=C1C(=O)O[C@@H](C2CCCCC2)[C@H]1c1ccccc1 (relative stereo) | 95 | 81 | 104 | – | – | – | –
C=C1C(=O)O[C@@H](c2ccccc2)[C@H]1C (relative stereo) | 41 | 14 | 62 | 143 | 114 | 98 | –
C=C1C(=O)O[C@@H](C(C)C)[C@H]1C (relative stereo) | 153 | 143 | 119 | – | – | – | –
C=C1C(=O)O[C@@H](c2ccc(OC)cc2)[C@H]1C (relative stereo) | 13 | 9 | 32 | 130 | 109 | 128 | –
C=C1C(=O)O[C@@H](c2c(F)c(F)c(F)c(F)c2F)[C@H]1C (relative stereo) | 89 | 53 | 70 | 86 | 120 | 98 | –
C/C=C1\C(=O)O[C@H](c2ccc(OC)cc2)[C@H]1C (relative stereo) | 179 | 124 | 139 | – | – | – | –
C/C=C1\C(=O)O[C@@H](c2ccc([N+](=O)[O-])cc2)[C@H]1C (relative stereo) | 117 | 110 | 106 | – | – | – | –
C=C1C(=O)O[C@H](c2ccc3ccccc3c2)[C@H]1C (relative stereo) | 27 | 4 | 22 | 139 | 74 | 113 | –
C=C1C(=O)O[C@@H](c2ccccc2)[C@H]1c1ccccc1 (relative stereo) | 8 | 3 | 38 | 108 | 32 | 51 | –
C=C1C(=O)O[C@H](c2ccccc2)[C@H]1c1ccccc1 (relative stereo) | 1 | 1 | 1 | 116 | 30 | 86 | Non-toxic
C=C1C(=O)O[C@H](c2ccc(C)cc2)[C@H]1c1ccccc1 (relative stereo) | 0 | 2 | 0 | 105 | 26 | 67 | Non-toxic
C=C1C(=O)O[C@H](c2ccc(OC)cc2)[C@H]1c1ccccc1 (relative stereo) | 0 | 0 | 0 | 80 | 54 | 73 | –
C=C1C(=O)O[C@H](c2ccc(C(F)(F)F)cc2)[C@H]1c1ccccc1 (relative stereo) | 13 | 5 | 33 | 152 | 142 | 138 | –
C=C1C(=O)O[C@@H](c2ccc3ccccc3c2)[C@H]1c1ccccc1 (relative stereo) | 1 | 6 | 33 | 98 | 125 | 104 | –
C=C1C(=O)O[C@H](c2ccc3ccccc3c2)[C@H]1c1ccccc1 (relative stereo) | 1 | 3 | 13 | 53 | 29 | 60 | Non-toxic
C/C1=C\CC[C@@]2(C)O[C@@H]2[C@H]2OC(=O)C(CN(C)C)[C@@H]2CC1 (stereo not given in full) [DIMETHYLAMINOPARTHENOLIDE] | 7 | 2 | 17 | 117 | 73 | 92 | Non-toxic
